ChEMBL document CHEMBL1129426, “5-Lipoxygenase inhibitors: synthesis and structure-activity relationships of a series of 1-aryl-2H,4H-tetrahydro-1,2,4-triazin-3-ones” (J Med Chem, 1996)
Calls of active or inactive are those of the source. The rule behind the calls is not given here.

How the values were obtained:
[1] = biological target: T1, Polyunsaturated fatty acid 5-lipoxygenase (Rattus norvegicus, UniProt P12527); test: Inhibition of 5-lipoxygenase catalysis in rat basophilic leukemia (RBL) cells by measuring 5-HETE product formation; type: cell-based, RBL-1
T1 sequence (P12527 whole entry): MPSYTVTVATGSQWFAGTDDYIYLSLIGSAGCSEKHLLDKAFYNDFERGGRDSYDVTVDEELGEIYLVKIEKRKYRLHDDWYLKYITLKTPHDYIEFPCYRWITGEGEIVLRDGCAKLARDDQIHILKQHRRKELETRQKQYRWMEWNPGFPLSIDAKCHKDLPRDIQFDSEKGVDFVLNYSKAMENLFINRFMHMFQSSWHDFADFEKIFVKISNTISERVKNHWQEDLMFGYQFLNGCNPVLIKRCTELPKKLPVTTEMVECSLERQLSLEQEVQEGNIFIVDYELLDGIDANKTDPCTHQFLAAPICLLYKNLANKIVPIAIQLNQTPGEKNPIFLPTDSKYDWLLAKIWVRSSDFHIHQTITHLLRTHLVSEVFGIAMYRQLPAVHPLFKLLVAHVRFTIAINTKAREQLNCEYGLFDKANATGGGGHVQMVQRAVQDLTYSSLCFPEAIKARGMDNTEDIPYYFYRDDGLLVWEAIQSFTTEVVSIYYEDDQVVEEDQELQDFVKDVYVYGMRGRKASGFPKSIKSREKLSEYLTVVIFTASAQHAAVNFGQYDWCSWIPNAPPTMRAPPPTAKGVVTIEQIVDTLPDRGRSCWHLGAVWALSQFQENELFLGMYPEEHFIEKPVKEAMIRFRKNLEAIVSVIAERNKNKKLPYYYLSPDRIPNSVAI
Method in brief: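 Crude 20000g supernatant from sonicated rat basophilic leukemia cells used as 5-LO source; 5-HETE product formation measured.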

[2] = Plasma Cmax in rat (PO dose); type: ADME, organism-based; parameters: route oral
Method in brief: (§1)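 Rats dosed by oral gavage at 200 µmol/kg. Tail-vein blood drawn at about 1 h intervals; plasma analysed by HPLC. Mean of data from two animals.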

[3] = Plasma Tmax in rat (PO dose); type: ADME, organism-based; method in brief: as §1
Rattus norvegicus [4] = test: In vivo inhibition of rat anaphylaxis LTE4 leukotriene formation from peritoneal fluids, 1 hr after an oral dose of 200 uM/kg; type: functional
Method in brief: (§2)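 Rats given 200 µmol/kg orally 1 h before antibody-antigen challenge inducing peritoneal leukotriene biosynthesis; LTE4 in peritoneal fluid measured. Mean of eight rats; percent inhibition versus control group mean; significance by one-way ANOVA with Tukey's multiple comparison.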

Rattus norvegicus [5] = test: In vivo inhibition of rat anaphylaxis leukotriene formation from peritoneal fluids, 1 hr after an oral dose of 200 uM/Kg; type: functional; method in brief: as §2
[6] = biological target: T2, Polyunsaturated fatty acid 5-lipoxygenase (Homo sapiens, UniProt P09917); test: In vitro 5-lipoxygenase inhibitory activity against calcium ionophore (A23187) induced LTB4 formation in human whole blood.
T2 sequence (P09917 whole entry): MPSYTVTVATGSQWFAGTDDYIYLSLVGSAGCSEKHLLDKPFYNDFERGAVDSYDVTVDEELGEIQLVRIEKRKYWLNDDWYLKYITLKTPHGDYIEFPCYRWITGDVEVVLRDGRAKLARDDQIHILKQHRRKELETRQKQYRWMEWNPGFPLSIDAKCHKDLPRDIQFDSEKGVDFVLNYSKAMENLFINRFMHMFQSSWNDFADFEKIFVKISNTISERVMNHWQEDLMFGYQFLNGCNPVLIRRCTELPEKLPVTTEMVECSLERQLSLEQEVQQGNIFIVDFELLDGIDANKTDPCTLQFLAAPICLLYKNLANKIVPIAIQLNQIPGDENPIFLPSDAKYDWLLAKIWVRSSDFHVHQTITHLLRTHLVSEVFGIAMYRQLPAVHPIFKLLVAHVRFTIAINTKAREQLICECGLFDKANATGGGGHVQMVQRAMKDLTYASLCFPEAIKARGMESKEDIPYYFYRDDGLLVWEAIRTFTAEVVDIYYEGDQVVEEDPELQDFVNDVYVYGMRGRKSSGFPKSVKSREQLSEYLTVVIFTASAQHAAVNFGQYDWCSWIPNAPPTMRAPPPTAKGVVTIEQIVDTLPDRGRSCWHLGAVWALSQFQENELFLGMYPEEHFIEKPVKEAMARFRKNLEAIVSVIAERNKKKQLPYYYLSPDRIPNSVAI

Rattus norvegicus [7] = test: In vivo inhibition of rat anaphylaxis leukotriene formation from peritoneal fluids, 1 hr after an oral dose of 200 uM/Kg; Not significant; type: functional, organism-based; method in brief: as §2

Structure (SMILES) | IC50 [1] [µM] | Cmax [2] [µM] | Tmax [3] [h] | Inhibition (Rattus norvegicus [4]) [%] | ED50 (Rattus norvegicus [5]) [mg/kg] | IC50 [6] [µM] | ED50 (Rattus norvegicus [7])
CCN1CCN(c2ccccc2)NC1=O | 32 | – | – | – | – | – | –
Cc1cccc(N2CC(C)NC(=O)N2)c1 (configuration not stated) | 1.3 | 44 | 2.2 | 43 | – | – | –
O=C1NCCN(c2cccc(Br)n2)N1 | 3.5 | 79 | 1 | – | 41 | 4.6 | –
CON1C(=O)NN(c2ccccc2)CC1C (configuration not stated) | 22 | – | – | – | – | – | –
O=C1NCCN(c2cccc(Cl)n2)N1 | 5.6 | 122 | 2 | – | 16 | 4.8 | –
Cc1cccc(N2CCNC(=O)N2)n1 | 5.5 | 99 | 1 | – | 17 | 7.9 | –
O=C1NCCN(c2cccc(-c3cccs3)n2)N1 | 8.2 | – | – | – | – | 37 | –
CC1CN(c2cccc(-c3cccs3)c2)NC(=O)N1 (configuration not stated) | 2.8 | 1 | 4 | – | – | 5.5 | –
CC1CN(c2cccc(F)c2)NC(=O)N1 (configuration not stated) | 6.3 | 70.2 | 7.2 | 60 | – | 1.8 | –
O=C1NCCN(c2cccnc2)N1 | 32 | – | – | – | – | – | –
O=C1NC(Oc2ccccc2)CN(c2ccccc2)N1 (configuration not stated) | – | – | – | – | – | 2.6 | inactive
Cc1cccc(N2CC(C)NC(=O)N2)n1 (configuration not stated) | 3.8 | 125 | 1 | – | – | 1.7 | –
O=C1NC(Oc2ccc(F)cc2)CN(c2ccccc2)N1 (configuration not stated) | – | – | – | – | – | 2.6 | inactive
CC1CN(c2ccccc2)NC(=O)N1O (configuration not stated) | 6 | – | – | – | – | 13 | –
Cc1cc(C)cc(N2CCNC(=O)N2)c1 | – | 20 | 4 | 46 | – | – | –
CC1CN(c2cccc(Br)n2)NC(=O)N1 (configuration not stated) | – | 21 | 2 | 57 | – | 3.1 | –
O=C1NCCN(c2cccc(O)c2)N1 | 32 | – | – | – | – | – | –
O=C1NCCN(c2cccc(OCc3ccccc3)c2)N1 | 1.1 | 2.5 | 1 | 14 | – | 0.2 | –
COc1cccc(N2CCNC(=O)N2)n1 | 9.5 | 101 | 1 | 26 | – | 3.5 | –
O=C1NCCN(c2nc3ccccc3s2)N1 | 32 | 123 | 2 | – | – | – | –

Structure (SMILES) | IC50 [1] [µM] | Cmax [2] [µM] | Tmax [3] [h] | Inhibition (Rattus norvegicus [4]) [%] | ED50 (Rattus norvegicus [5]) [mg/kg] | IC50 [6] [µM] | ED50 (Rattus norvegicus [7])
Cc1ccccc1N1CCNC(=O)N1 | 386 | 78 | 2.1 | – | – | – | inactive
CCc1cccc(N2CCNC(=O)N2)c1 | – | 32 | 1.1 | – | 24 | – | –
O=C1NCCN(c2cccc(-c3ccccn3)n2)N1 | 6 | – | – | – | – | > 50 | –
O=C1NCCN(c2cccc([N+](=O)[O-])c2)N1 | 49 | 62 | 2 | – | – | – | –
CSc1cccc(N2CCNC(=O)N2)c1 | – | 26 | 1 | 73 | – | 2.2 | –
O=C1NCCN(c2cccc(F)n2)N1 | 9.1 | – | – | – | – | 3 | –
CCC1CN(c2ccccc2)NC(=O)N1 (configuration not stated) | – | 59 | 1.2 | – | 24 | 3.8 | –
CCCCC1CN(c2ccccc2)NC(=O)N1 (configuration not stated) | 1.5 | 8 | 1 | 42 | – | – | –
Cc1cccc(N2CC(C)N(O)C(=O)N2)c1 (configuration not stated) | 8.4 | – | – | – | – | 4.8 | –
CC1CN(c2ccccc2)NC(=O)N1 (configuration not stated) | 11 | 141 | 2 | – | 13 | 5.8 | –
Cc1cccc(N2CCNC(=O)N2)c1 | – | 98 | 1.1 | – | 18 | 2 | –
COc1cccc(N2CCNC(=O)N2)c1 | 47 | 72 | 1.2 | 44 | – | – | –
O=C1NCCN(c2cccc(-c3ccccn3)c2)N1 | 30 | – | – | – | – | – | –
O=C1NCCN(c2cnc3ccccc3c2)N1 | 32 | 58 | 1 | – | – | – | –
COc1cccc(N2CC(C)NC(=O)N2)n1 (configuration not stated) | 5.5 | 85 | 1 | – | – | 7.1 | –
O=C1NCCN(c2ccncc2)N1 | 32 | – | – | – | – | – | –
CN1CCN(c2ccccc2)NC1=O | 32 | – | – | – | – | – | –
O=C1NN(c2ccccc2)CCN1Cc1ccccc1 | 8.3 | – | – | – | – | – | –
CC1CN(c2cccc(Cl)c2)NC(=O)N1O (configuration not stated) | – | – | – | – | – | 3.6 | –
COCCOCC1CN(c2ccccc2)NC(=O)N1 (configuration not stated) | 14 | – | – | – | – | 24 | –

Structure (SMILES) | IC50 [1] [µM] | Cmax [2] [µM] | Tmax [3] [h] | Inhibition (Rattus norvegicus [4]) [%] | ED50 (Rattus norvegicus [5]) [mg/kg] | IC50 [6] [µM] | ED50 (Rattus norvegicus [7])
CC1CN(c2cccc(Cl)n2)NC(=O)N1 (configuration not stated) | 3.5 | 48 | 2 | – | – | 1.6 | inactive
CC1CN(c2cccc(F)n2)NC(=O)N1 (configuration not stated) | 6.6 | – | – | – | – | 6 | –
O=C1NCCN(c2nc3ccccc3o2)N1 | 32 | – | – | – | – | – | –
O=C1NCCN(c2ccccn2)N1 | – | 184 | 1 | – | 8 | 8.6 | –
O=C1NCCN(c2cccc(-c3ccsc3)c2)N1 | 4.9 | 2 | 1 | – | – | 5.3 | –
CC(C)C1CN(c2ccccc2)NC(=O)N1 (configuration not stated) | 6.8 | 48 | 2 | – | 59 | 20 | –
O=C1NCCN(c2cccc(Cl)c2)N1 | 5.3 | 59 | 2 | – | 18 | 2.1 | –
O=C1NCCN(c2cccc(-c3ccncc3)c2)N1 | 30 | – | – | – | – | – | –
O=C1NCCN(c2cccc(-c3cccs3)c2)N1 | 2.1 | 3 | 1 | – | – | 8.8 | –
CC1CN(c2cccc(-c3ccco3)c2)NC(=O)N1 (configuration not stated) | 4.8 | 7 | 1 | – | – | 8.4 | inactive
Cc1ccc(N2CCNC(=O)N2)cc1 | 300 | 105 | 1.1 | – | – | – | –
CC1CN(c2cccc(Cl)c2)NC(=O)N1 (configuration not stated) | 2.7 | 31 | 4 | 40 | – | 2.7 | –
O=C1NCCN(c2cc(F)cc(F)c2)N1 | 8.9 | 64 | 2 | 59 | – | 4.6 | –
O=C1NCCN(c2cccc(C(F)(F)F)c2)N1 | – | 24 | 4.1 | 40 | – | – | –
O=C1NCCN(c2cccc(Br)c2)N1 | – | 35 | 4.2 | 46 | – | – | –
CC1(C)CN(c2ccccc2)NC(=O)N1 | 6.8 | 20 | 2.2 | – | – | – | inactive
O=C1NCCN(c2ccnc3cc(Cl)ccc23)N1 | 32 | 85 | 4 | – | – | – | –
CC1CN(c2cccc(Br)c2)NC(=O)N1 (configuration not stated) | 2.6 | 26 | 7.2 | 54 | – | 5.2 | –
Nc1cccc(N2CCNC(=O)N2)c1 | 178 | 95 | 1.1 | – | – | – | –
O=C1NCCN(c2cccc(F)c2)N1 | – | 108 | 1 | 38 | – | – | –
